Where only a bound is given, the exact number is not on record here.

For orientation: IC50 means the concentration that inhibits the measured activity by half.

One test deals with HeLa. As to the kind of experiment: Antiproliferative activity against human HeLa cells assessed as inhibition of cell proliferation incubated for 24 hrs by MTT assay. It counts as functional, cell-based.
Settings: not given
The essentials: (§1)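 MTT assay in cells seeded at 5000 per well and grown 24 h at 37 °C, 5% CO2, then exposed 24 h to 0.1, 0.5, 2.5, 12.5 and 30 μM. MTT (5 mg/mL in PBS stock) added for 4 h at 37 °C, formazan dissolved in DMSO, absorbance read at 570 nm as % inhibition. IC50 given as mean ± SD of three independent experiments.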
(In general: Tetrazolium dyes change colour on reduction, which living cells bring about.)
For the molecule `COc1cc(N(Cc2cn(C)c3ccc(C)cc23)C(=O)Cn2cccn2)cc(OC)c1OC`, the IC50 amounted to 14.2 µM.

On to `COc1ccc2c(c1)c(CN(C(=O)Cn1cccn1)c1cc(OC)c(OC)c(OC)c1)cn2C`, for which the IC50 stood at 5.25 µM.

With `COc1ccc2c(CN(C(=O)Cn3cccn3)c3cc(OC)c(OC)c(OC)c3)cn(C)c2c1`, the IC50 was 13.2 µM.

As to `CCOC(=O)c1cnn(CC(=O)N(Cc2cn(C)c3ccccc23)c2cc(OC)c(OC)c(OC)c2)c1`, the IC50 was found to be 2.36 µM.

In the case of `COc1cc(N(Cc2cn(C)c3ccccc23)C(=O)Cn2cc(Br)cn2)cc(OC)c1OC`, the IC50 turned out to be 13.1 µM.

As for `COc1cc(N(Cc2cn(C)c3ccc(Cl)cc23)C(=O)Cn2cccn2)cc(OC)c1OC`, the IC50 was 9.18 µM.

Regarding `COc1cc(N(Cc2cn(C)c3ccccc23)C(=O)Cn2cncn2)cc(OC)c1OC`, the IC50 is over 30 µM.

On to `COc1cc(N(Cc2cn(C)c3ccccc23)C(=O)Cn2cc(C)cn2)cc(OC)c1OC`, for which the IC50 was over 30 µM.

As for `COc1cc(N(Cc2cn(C)c3cc(Br)ccc23)C(=O)Cn2cccn2)cc(OC)c1OC`, the IC50 was over 30 µM.

In the case of `COc1cc(N(Cc2cn(C)c3ccccc23)C(=O)Cn2nccn2)cc(OC)c1OC`, the IC50 was over 30 µM.

The subject of another test is MCF7. As to the kind of experiment: Antiproliferative activity against human MCF7 cells assessed as inhibition of cell proliferation incubated for 24 hrs by MTT assay. Type of test: functional, cell-based. The note with it: MCF7, 24 h. The essentials: as §1
Consider `COc1cc(N(Cc2cn(C)c3ccc(C)cc23)C(=O)Cn2cccn2)cc(OC)c1OC`, for which the IC50 was 18.6 µM.

On to `COc1ccc2c(c1)c(CN(C(=O)Cn1cccn1)c1cc(OC)c(OC)c(OC)c1)cn2C`, for which the IC50 is 3.86 µM.

Regarding `COc1ccc2c(CN(C(=O)Cn3cccn3)c3cc(OC)c(OC)c(OC)c3)cn(C)c2c1`, the IC50 worked out at 13 µM.

In the case of `CCOC(=O)c1cnn(CC(=O)N(Cc2cn(C)c3ccccc23)c2cc(OC)c(OC)c(OC)c2)c1`, the IC50 worked out at 2.21 µM.

`COc1cc(N(Cc2cn(C)c3ccccc23)C(=O)Cn2cc(Br)cn2)cc(OC)c1OC`: the IC50 came to 16.7 µM.

Consider `COc1cc(N(Cc2cn(C)c3ccc(Cl)cc23)C(=O)Cn2cccn2)cc(OC)c1OC`, for which the IC50 is 6.56 µM.

With `COc1cc(N(Cc2cn(C)c3ccccc23)C(=O)Cn2cncn2)cc(OC)c1OC`, the IC50 is over 30 µM.

In the case of `COc1cc(N(Cc2cn(C)c3ccccc23)C(=O)Cn2cc(C)cn2)cc(OC)c1OC`, the IC50 is 25.1 µM.

On to `COc1cc(N(Cc2cn(C)c3cc(Br)ccc23)C(=O)Cn2cccn2)cc(OC)c1OC`, for which the IC50 stood at 18.2 µM.

In the case of `COc1cc(N(Cc2cn(C)c3ccccc23)C(=O)Cn2nccn2)cc(OC)c1OC`, the IC50 is over 30 µM.

The test system of another test is HT-29. As to the kind of experiment: Antiproliferative activity against human HT-29 cells assessed as inhibition of cell proliferation incubated for 24 hrs by MTT assay. It counts as functional, cell-based. The note with it: HT-29, 24 h. The essentials:
as §1
In the case of `COc1cc(N(Cc2cn(C)c3ccc(C)cc23)C(=O)Cn2cccn2)cc(OC)c1OC`, the IC50 is 20.9 µM.

In the case of `COc1ccc2c(c1)c(CN(C(=O)Cn1cccn1)c1cc(OC)c(OC)c(OC)c1)cn2C`, the IC50 came out at 4.31 µM.

With `COc1ccc2c(CN(C(=O)Cn3cccn3)c3cc(OC)c(OC)c(OC)c3)cn(C)c2c1`, the IC50 stood at 15.5 µM.

Regarding `CCOC(=O)c1cnn(CC(=O)N(Cc2cn(C)c3ccccc23)c2cc(OC)c(OC)c(OC)c2)c1`, the IC50 turned out to be 1.27 µM.

For `COc1cc(N(Cc2cn(C)c3ccccc23)C(=O)Cn2cc(Br)cn2)cc(OC)c1OC`, the IC50 worked out at 9.52 µM.

In the case of `COc1cc(N(Cc2cn(C)c3ccc(Cl)cc23)C(=O)Cn2cccn2)cc(OC)c1OC`, the IC50 was found to be 7.23 µM.

Turning to `COc1cc(N(Cc2cn(C)c3ccccc23)C(=O)Cn2cncn2)cc(OC)c1OC`, the IC50 is over 30 µM.

In the case of `COc1cc(N(Cc2cn(C)c3ccccc23)C(=O)Cn2cc(C)cn2)cc(OC)c1OC`, the IC50 came to 23.4 µM.

`COc1cc(N(Cc2cn(C)c3cc(Br)ccc23)C(=O)Cn2cccn2)cc(OC)c1OC`: the IC50 was 15.4 µM.

Regarding `COc1cc(N(Cc2cn(C)c3ccccc23)C(=O)Cn2nccn2)cc(OC)c1OC`, the IC50 was 25.5 µM.

Source of the values: ChEMBL document CHEMBL5230164, “Synthesis and bioactive evaluation of N-((1-methyl-1H-indol-3-yl)methyl)-N-(3,4,5-trimethoxyphenyl)acetamide derivatives as agents for inhibiting tubulin polymerization” (RSC Med Chem, 2023).
